In ChEMBL document CHEMBL4043093, “2-Oxo-3, 4-dihydropyrimido[4, 5-d]pyrimidinyl derivatives as new irreversible pan fibroblast growth factor receptor (FGFR) inhibitors” (Eur J Med Chem, 2017):

Columns and labels:
[1] = molecular target: Tyrosine-protein kinase Srms (Homo sapiens) (UniProt Q9H3Y6); test: Inhibition of wild-type human partial length SRMS (L208 to P488 residues) expressed in HEK293 cells assessed as residual activity at 1000 nM after 30 mins by Kinomescan method relative to control; assay type: cell-based
[2] = molecular target: Cyclin-dependent kinase-like 1 (Homo sapiens) (UniProt Q00532); test: Inhibition of wild-type human full length CDKL1 (M1 to I358 residues) expressed in HEK293 cells assessed as residual activity at 1000 nM after 30 mins by Kinomescan method relative to control; assay type: cell-based
How it was run: (§1)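 Single-point screen at a fixed 1 µM, run within a 456-kinase DiscoveRx KINOMEscan panel. Each kinase's read-out is Percent Control, i.e. signal relative to a control without compound. Hits were scored by a Percent Control < 35 cut-off, and an S(35) selectivity score was calculated across the non-mutant kinases.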

[3] = molecular target: Citron Rho-interacting kinase (Homo sapiens) (UniProt O14578); test: Inhibition of wild-type human partial length CIT (M68 to E432 residues) expressed in Escherichia coli BL21 assessed as residual activity at 1000 nM after 30 mins by Kinomescan method relative to control
[4] = molecular target: Casein kinase I isoform delta (Homo sapiens) (UniProt P48730); test: Inhibition of wild-type human full length CSNK1D (M1 to K409 residues) expressed in Escherichia coli BL21 assessed as residual activity at 1000 nM after 30 mins by Kinomescan method relative to control; how it was run: as §1
[5] = test system: Epidermal growth factor receptor (Homo sapiens), P00533 [G719C]; test: Inhibition of human partial length EGFR G719C mutant (R669 to V1011 residues) expressed in Escherichia coli BL21 assessed as residual activity at 1000 nM after 30 mins by Kinomescan method relative to control
How it was run: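 KINOMEscan binding panel of 456 kinases, with the test compound at a single concentration of 1 µM. Read-out is Percent Control.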

[6] = molecular target: Dual specificity mitogen-activated protein kinase kinase 5 (Homo sapiens) (UniProt Q13163); test: Inhibition of wild-type human partial length MEK5 (L98 to P448 residues) expressed in HEK293 cells assessed as residual activity at 1000 nM after 30 mins by Kinomescan method relative to control; assay type: cell-based
[7] = molecular target: Activin receptor type-1-like (Homo sapiens) (UniProt P37023); test: Inhibition of wild-type human ACVRL1 (L164 to Q503 residues) expressed in Escherichia coli BL21 assessed as residual activity at 1000 nM after 30 mins by Kinomescan method relative to control; how it was run: as §1
[8] = molecular target: Casein kinase I isoform alpha (Homo sapiens) (UniProt P48729); test: Inhibition of wild-type human partial length CSNK1A1 (M1 to L450 residues) expressed in HEK293 cells assessed as residual activity at 1000 nM after 30 mins by Kinomescan method relative to control; assay type: cell-based
[9] = molecular target: Serine/threonine-protein kinase LATS2 (Homo sapiens) (UniProt Q9NRM7); test: Inhibition of wild-type human partial length LATS2 (Q641 to V1088 residues) expressed in HEK293 cells assessed as residual activity at 1000 nM after 30 mins by Kinomescan method relative to control; assay type: cell-based
[10] = molecular target: Tyrosine-protein kinase JAK1 (Homo sapiens) (UniProt P23458); test: Inhibition of wild-type human partial length JAK1 JH2 pseudokinase domain (R537 to D855 residues) expressed in HEK293 cells assessed as residual activity at 1000 nM after 30 mins by Kinomescan method relative to control; assay type: cell-based
[11] = molecular target: Rhodopsin kinase GRK7 (Homo sapiens) (UniProt Q8WTQ7); test: Inhibition of wild-type human full length GRK7 (M1 to L553 residues) expressed in HEK293 cells assessed as residual activity at 1000 nM after 30 mins by Kinomescan method relative to control; assay type: cell-based
How it was run: (§2)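 Single-concentration screen at 1 µM across a 456-kinase KINOMEscan panel. The read-out is Percent Control for each kinase.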

[12] = molecular target: Serine/threonine-protein kinase 26 (Homo sapiens) (UniProt Q9P289); test: Inhibition of wild-type human full length MST4 (M1 to P416 residues) expressed in HEK293 cells assessed as residual activity at 1000 nM after 30 mins by Kinomescan method relative to control; assay type: cell-based; how it was run: as §2
[13] = molecular target: Cyclin-dependent kinase 13 (Homo sapiens) (UniProt Q14004); test: Inhibition of wild-type human partial length CDC2L5 (H675 to S1054 residues) expressed in HEK293 cells assessed as residual activity at 1000 nM after 30 mins by Kinomescan method relative to control; assay type: cell-based
[14] = molecular target: Dual specificity mitogen-activated protein kinase kinase 7 (Homo sapiens) (UniProt O14733); test: Inhibition of wild-type human full length MKK7 (M1 to R419 residues) expressed in HEK293 cells assessed as residual activity at 1000 nM after 30 mins by Kinomescan method relative to control; assay type: cell-based; how it was run: as §2
[15] = molecular target: Serine/threonine-protein kinase pim-3 (Homo sapiens) (UniProt Q86V86); test: Inhibition of wild-type human partial length PIM3 (G16 to A317 residues) expressed in Escherichia coli BL21 assessed as residual activity at 1000 nM after 30 mins by Kinomescan method relative to control
[16] = molecular target: Phosphatidylinositol 4-phosphate 5-kinase type-1 gamma (Homo sapiens) (UniProt O60331); test: Inhibition of wild-type human partial length PIP5K1C (M1 to T668 residues) expressed in HEK293 cells assessed as residual activity at 1000 nM after 30 mins by Kinomescan method relative to control; assay type: cell-based
[17] = molecular target: Peripheral plasma membrane protein CASK (Homo sapiens) (UniProt O14936); test: Inhibition of wild-type human partial length CASK (M1 to H315 residues) expressed in HEK293 cells assessed as residual activity at 1000 nM after 30 mins by Kinomescan method relative to control; assay type: cell-based
[18] = molecular target: Myosin light chain kinase family member 4 (Homo sapiens) (UniProt Q86YV6); test: Inhibition of wild-type human partial length MYLK4 (V79 to S380 residues) expressed in Escherichia coli BL21 assessed as residual activity at 1000 nM after 30 mins by Kinomescan method relative to control
[19] = molecular target: Cyclin-G-associated kinase (Homo sapiens) (UniProt O14976); test: Inhibition of wild-type human partial length GAK (G13 to Y338 residues) expressed in Escherichia coli BL21 assessed as residual activity at 1000 nM after 30 mins by Kinomescan method relative to control
[20] = molecular target: Serine/threonine-protein kinase ULK1 (Homo sapiens) (UniProt O75385); test: Inhibition of wild-type human partial length ULK1 (M1 to T309 residues) expressed in HEK293 cells assessed as residual activity at 1000 nM after 30 mins by Kinomescan method relative to control; assay type: cell-based
[21] = molecular target: Homeodomain-interacting protein kinase 2 (Homo sapiens) (UniProt Q9H2X6); test: Inhibition of wild-type human partial length HIPK2 (M153 to S564 residues) expressed in HEK293 cells assessed as residual activity at 1000 nM after 30 mins by Kinomescan method relative to control; assay type: cell-based

Casein kinase I isoform delta (Homo sapiens), sequence (P48730 whole entry, looked up, the tested form may be a part, canonical isoform): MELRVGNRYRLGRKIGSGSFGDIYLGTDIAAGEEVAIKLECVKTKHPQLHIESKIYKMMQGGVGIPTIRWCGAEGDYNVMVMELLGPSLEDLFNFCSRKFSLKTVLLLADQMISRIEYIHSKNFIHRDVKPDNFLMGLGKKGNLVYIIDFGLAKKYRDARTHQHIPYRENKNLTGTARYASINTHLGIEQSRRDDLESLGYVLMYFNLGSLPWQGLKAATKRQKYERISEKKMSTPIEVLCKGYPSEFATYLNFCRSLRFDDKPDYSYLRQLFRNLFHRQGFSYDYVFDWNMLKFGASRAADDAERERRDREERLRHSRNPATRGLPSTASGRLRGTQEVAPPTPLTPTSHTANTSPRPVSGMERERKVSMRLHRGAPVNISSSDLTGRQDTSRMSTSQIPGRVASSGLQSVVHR
Casein kinase I isoform alpha (Homo sapiens), sequence (P48729 2-337 limits assumed): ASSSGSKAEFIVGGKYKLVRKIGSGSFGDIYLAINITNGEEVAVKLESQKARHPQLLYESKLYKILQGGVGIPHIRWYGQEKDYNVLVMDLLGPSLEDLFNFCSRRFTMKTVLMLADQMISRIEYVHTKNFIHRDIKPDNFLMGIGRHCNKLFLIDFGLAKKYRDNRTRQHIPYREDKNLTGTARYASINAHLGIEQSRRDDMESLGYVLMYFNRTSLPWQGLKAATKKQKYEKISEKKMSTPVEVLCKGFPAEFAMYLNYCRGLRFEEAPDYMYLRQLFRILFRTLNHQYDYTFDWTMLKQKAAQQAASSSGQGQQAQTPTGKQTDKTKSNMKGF
Tyrosine-protein kinase JAK1 (Homo sapiens), sequence (P23458 whole entry, the tested form may be a part): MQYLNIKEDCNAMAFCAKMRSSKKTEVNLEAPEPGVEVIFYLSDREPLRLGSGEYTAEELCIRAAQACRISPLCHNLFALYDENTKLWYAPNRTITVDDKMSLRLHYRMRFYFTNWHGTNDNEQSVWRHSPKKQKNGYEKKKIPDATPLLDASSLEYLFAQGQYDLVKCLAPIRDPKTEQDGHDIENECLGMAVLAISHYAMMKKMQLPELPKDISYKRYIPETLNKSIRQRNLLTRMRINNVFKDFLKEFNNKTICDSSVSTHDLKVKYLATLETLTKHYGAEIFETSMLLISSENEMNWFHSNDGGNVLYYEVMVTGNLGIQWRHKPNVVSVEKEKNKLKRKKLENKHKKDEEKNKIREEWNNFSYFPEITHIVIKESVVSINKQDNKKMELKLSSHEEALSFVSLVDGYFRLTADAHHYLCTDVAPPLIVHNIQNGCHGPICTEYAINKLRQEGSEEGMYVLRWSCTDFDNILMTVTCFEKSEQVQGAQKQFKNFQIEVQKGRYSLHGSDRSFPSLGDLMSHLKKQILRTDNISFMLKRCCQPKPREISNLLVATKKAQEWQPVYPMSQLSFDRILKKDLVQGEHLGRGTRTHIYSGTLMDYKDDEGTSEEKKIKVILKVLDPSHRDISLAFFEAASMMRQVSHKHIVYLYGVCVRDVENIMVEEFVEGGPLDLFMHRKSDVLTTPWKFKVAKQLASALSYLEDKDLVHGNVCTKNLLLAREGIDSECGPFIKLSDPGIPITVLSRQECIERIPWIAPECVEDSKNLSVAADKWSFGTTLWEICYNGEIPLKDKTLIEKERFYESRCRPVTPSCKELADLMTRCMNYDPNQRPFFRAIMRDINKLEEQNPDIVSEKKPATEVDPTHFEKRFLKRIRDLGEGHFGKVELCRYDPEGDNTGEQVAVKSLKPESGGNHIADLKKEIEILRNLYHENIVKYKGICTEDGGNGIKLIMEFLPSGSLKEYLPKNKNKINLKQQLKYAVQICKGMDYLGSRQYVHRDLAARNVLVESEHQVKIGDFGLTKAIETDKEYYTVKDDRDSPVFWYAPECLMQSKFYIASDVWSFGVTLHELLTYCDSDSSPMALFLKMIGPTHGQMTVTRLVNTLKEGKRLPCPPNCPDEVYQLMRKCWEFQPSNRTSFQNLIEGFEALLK
Tyrosine-protein kinase Srms (Homo sapiens), sequence (Q9H3Y6 whole entry, the tested form may be a part): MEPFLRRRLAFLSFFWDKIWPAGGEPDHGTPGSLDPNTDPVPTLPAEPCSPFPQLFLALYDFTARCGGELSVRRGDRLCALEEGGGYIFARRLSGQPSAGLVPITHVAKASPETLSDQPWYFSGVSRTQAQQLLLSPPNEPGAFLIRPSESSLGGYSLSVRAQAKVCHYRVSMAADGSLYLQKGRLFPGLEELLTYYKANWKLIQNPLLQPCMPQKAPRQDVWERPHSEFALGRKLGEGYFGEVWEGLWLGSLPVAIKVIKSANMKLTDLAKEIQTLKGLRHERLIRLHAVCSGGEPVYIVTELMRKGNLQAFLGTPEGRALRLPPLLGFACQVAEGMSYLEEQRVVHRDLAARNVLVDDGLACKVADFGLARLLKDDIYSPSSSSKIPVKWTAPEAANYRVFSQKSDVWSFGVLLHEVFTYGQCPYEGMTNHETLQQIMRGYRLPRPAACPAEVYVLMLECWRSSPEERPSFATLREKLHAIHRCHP
Serine/threonine-protein kinase 26 (Homo sapiens), sequence (Q9P289 2-416 limits assumed): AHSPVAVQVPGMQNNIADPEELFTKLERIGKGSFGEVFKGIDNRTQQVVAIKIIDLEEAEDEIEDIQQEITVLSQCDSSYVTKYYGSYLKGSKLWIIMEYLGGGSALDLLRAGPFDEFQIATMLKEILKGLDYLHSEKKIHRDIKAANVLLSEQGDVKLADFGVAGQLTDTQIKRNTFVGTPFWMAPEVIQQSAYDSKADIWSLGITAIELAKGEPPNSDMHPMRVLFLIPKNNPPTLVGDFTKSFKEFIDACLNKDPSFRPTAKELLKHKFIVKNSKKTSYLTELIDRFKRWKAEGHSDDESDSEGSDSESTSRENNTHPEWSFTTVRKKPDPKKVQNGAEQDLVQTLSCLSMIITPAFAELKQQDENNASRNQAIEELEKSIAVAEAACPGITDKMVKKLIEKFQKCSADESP
Citron Rho-interacting kinase (Homo sapiens), sequence (O14578 whole entry, the tested form may be a part, canonical isoform): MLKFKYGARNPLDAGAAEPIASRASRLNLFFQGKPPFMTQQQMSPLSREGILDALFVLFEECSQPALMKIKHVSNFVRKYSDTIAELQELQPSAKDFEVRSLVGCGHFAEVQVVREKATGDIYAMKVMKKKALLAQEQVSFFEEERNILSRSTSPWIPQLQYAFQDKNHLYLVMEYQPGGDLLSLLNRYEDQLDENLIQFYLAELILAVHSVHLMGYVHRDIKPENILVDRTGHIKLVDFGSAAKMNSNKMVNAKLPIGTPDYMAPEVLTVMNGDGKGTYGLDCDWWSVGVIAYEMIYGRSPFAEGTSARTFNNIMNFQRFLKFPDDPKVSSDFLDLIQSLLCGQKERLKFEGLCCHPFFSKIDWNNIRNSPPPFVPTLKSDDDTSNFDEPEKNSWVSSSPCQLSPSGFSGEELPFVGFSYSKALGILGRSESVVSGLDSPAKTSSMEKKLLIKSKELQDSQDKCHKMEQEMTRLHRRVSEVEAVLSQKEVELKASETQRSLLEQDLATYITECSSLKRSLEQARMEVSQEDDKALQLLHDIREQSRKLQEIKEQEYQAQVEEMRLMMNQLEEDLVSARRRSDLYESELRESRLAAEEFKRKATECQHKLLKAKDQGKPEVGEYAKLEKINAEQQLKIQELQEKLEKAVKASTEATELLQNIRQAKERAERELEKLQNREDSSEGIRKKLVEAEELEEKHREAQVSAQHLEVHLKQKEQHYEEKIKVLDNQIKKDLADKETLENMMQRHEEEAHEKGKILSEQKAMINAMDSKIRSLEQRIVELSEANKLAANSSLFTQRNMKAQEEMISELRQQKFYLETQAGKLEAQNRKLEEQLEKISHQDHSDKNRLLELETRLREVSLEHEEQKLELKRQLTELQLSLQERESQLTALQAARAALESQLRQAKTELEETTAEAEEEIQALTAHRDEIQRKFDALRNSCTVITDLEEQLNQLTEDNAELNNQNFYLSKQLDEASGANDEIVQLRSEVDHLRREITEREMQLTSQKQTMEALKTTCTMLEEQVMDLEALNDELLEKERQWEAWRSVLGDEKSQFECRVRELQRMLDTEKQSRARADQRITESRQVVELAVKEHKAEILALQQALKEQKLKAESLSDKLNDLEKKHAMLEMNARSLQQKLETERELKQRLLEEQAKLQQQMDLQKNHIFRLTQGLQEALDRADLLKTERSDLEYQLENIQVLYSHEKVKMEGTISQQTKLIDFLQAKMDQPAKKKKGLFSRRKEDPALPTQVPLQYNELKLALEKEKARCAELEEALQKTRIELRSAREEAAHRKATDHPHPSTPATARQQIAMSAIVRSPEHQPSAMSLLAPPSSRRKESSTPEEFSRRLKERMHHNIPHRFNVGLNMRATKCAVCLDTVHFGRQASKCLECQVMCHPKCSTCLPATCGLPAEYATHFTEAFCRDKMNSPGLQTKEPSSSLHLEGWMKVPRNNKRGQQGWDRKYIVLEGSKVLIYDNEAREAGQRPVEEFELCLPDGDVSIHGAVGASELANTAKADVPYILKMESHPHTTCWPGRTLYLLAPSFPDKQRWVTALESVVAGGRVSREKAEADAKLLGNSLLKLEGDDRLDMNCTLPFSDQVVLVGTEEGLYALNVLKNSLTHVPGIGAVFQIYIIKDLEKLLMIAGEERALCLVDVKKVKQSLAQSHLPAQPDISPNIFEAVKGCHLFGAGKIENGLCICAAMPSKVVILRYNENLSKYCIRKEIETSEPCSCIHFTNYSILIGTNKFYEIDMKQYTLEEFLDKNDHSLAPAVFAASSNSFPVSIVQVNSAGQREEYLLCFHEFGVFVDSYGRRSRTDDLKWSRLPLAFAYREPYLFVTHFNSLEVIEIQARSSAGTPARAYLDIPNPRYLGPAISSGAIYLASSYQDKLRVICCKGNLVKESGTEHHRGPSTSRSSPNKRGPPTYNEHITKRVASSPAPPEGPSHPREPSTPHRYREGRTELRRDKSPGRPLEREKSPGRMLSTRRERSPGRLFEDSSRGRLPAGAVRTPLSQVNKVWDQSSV

SMILES: COc1cc(OC)c(Cl)c(N2Cc3cnc(Nc4ccc(F)cc4)nc3N(C3CCN(C(=O)/C=C/CN(C)C)CC3)C2=O)c1Cl
- Activity [1]: 100%
- Activity [2]: 96%
- Activity [3]: 99%
- Activity [4]: 96%
- Activity [5]: 87%
- Activity [6]: 90%
- Activity [7]: 100%
- Activity [8]: 100%
- Activity [9]: 100%
- Activity [10]: 97%
- Activity [11]: 99%
- Activity [12]: 69%
- Activity [13]: 100%
- Activity [14]: 100%
- Activity [15]: 100%
- Activity [16]: 92%
- Activity [17]: 96%
- Activity [18]: 85%
- Activity [19]: 96%
- Activity [20]: 89%
- Activity [21]: 100%
